Consider 1 compound from publication PMC8063330 (Oncology Letters, 2021).

The subject of assay [1] is c-myc in MKN-45 cells. Kind of assay: c-myc level by western blotting in MKN-45. The assay is classed as cell-based. The settings on record: 24 h. In outline: (§1)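 Cells grown in RPMI-1640 with 10% FBS and exposed to test compound. Lysates run on SDS-PAGE and immunoblotted for c-Myc with tubulin as loading reference. HRP secondaries, ECL detection.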
In assay [2] the test system is c-myc in SNU-638 cells. The assay is described as follows: c-myc level by western blotting in SNU-638. Format: cell-based. The note with it: 24 h. The procedure, abridged:
as §1

`CCNC(=O)C[C@@H]1N=C(c2ccc(Cl)cc2)c2cc(OC)ccc2-n2c(C)nnc21` [I-BET-762]: the c-myc level entry in assay [1] was “did not downregulate the c-myc level”; in assay [2], “downregulated the c-myc level”.
